# Tests used:
# HeLa = experiment: Antiproliferative activity against human HeLa cells after 72 hrs by MTT assay; format: functional, cell-based
# Procedure, shortened: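 Cells grown in MEM with 10% FCS, 1% non-essential amino acids and 1% penicillin-streptomycin. Seeded at 5000 cells/well, exposed to 0.1–30.0 µM compound for 72 h. MTT (5 mg/ml solution) was then added for 4 h, formazan dissolved in DMSO, and absorbance read at 545 nm. Cisplatin served as positive control. IC50 came from sigmoidal dose–response fits (log inhibitor vs normalized response, variable slope).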
# [1] = Synergistic cytotoxicity against mouse L5178 cells expressing human ABCB1 assessed as combination index at ED50 using 3.75:1 test compound to doxorubicin ratio after 48 hrs by MTT-based checkerboard microplate method; format: functional
# Procedure, shortened: (§1)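 Checkerboard microplate combinations of compound with doxorubicin at constant molar ratios. 5 × 10^4 cells/well in McCoy's 5A, 48 h at 37°C, 5% CO2. MTT added to 0.5 mg/mL final for 4 h, SDS/HCl overnight, OD read at 540 and 630 nm. Combination indices derived per ratio for 50%, 75% and 90% growth inhibition by median-effect analysis.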
# [2] = Synergistic cytotoxicity against mouse L5178 cells assessed as combination index at ED90 using 75:1 test compound to doxorubicin ratio after 48 hrs by MTT-based checkerboard microplate method; format: functional; procedure, shortened: as §1
# ABCB1 (P-glycoprotein) = ABCB1 (P-glycoprotein) (Homo sapiens, UniProt P08183); experiment: Inhibition of human ABCB1 expressed in mouse L5178 cells assessed as increase in rhodamine-123 accumulation at 20 uM after 10 mins by flow cytometric analysis relative to control; format: cell-based; details: mouse L5178 cells expressing human ABCB1, probe rhodamine-123
# Procedure, shortened: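 Cells at 2 × 10^6/mL were preincubated 10 min with compound. Rhodamine 123 then added to 5.2 µM final, 20 min at 37 °C. Cells washed twice in PBS, resuspended and read by flow cytometry. Percent inhibition was scaled between MDR-cell accumulation (0%) and parental L5178 accumulation (100%). Controls: 100 nM tariquidar (positive) and 2% DMSO (negative).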
# [3] = Synergistic cytotoxicity against mouse L5178 cells assessed as combination index at ED50 using 75:1 test compound to doxorubicin ratio after 48 hrs by MTT-based checkerboard microplate method; format: functional; procedure, shortened: as §1
# [4] = Synergistic cytotoxicity against mouse L5178 cells assessed as combination index at ED75 using 75:1 test compound to doxorubicin ratio after 48 hrs by MTT-based checkerboard microplate method; format: functional; procedure, shortened: as §1
# [5] = Synergistic cytotoxicity against mouse L5178 cells assessed as combination index at ED75 using 600:1 test compound to doxorubicin ratio after 48 hrs by MTT-based checkerboard microplate method; format: functional; procedure, shortened: as §1
# [6] = Synergistic cytotoxicity against mouse L5178 cells assessed as combination index at ED50 using 600:1 test compound to doxorubicin ratio after 48 hrs by MTT-based checkerboard microplate method; format: functional; procedure, shortened: as §1
# [7] = Synergistic cytotoxicity against mouse L5178 cells assessed as combination index at ED90 using 300:1 test compound to doxorubicin ratio after 48 hrs by MTT-based checkerboard microplate method; format: functional; procedure, shortened: as §1
# [8] = Synergistic cytotoxicity against mouse L5178 cells assessed as combination index at ED75 using 37.5:1 test compound to doxorubicin ratio after 48 hrs by MTT-based checkerboard microplate method; format: functional; procedure, shortened: as §1
# [9] = Synergistic cytotoxicity against mouse L5178 cells assessed as combination index at ED90 using 600:1 test compound to doxorubicin ratio after 48 hrs by MTT-based checkerboard microplate method; format: functional; procedure, shortened: as §1
# [10] = Synergistic cytotoxicity against mouse L5178 cells assessed as combination index at ED90 using 18.75:1 test compound to doxorubicin ratio after 48 hrs by MTT-based checkerboard microplate method; format: functional; procedure, shortened: as §1
# [11] = Synergistic cytotoxicity against mouse L5178 cells assessed as combination index at ED50 using 18.75:1 test compound to doxorubicin ratio after 48 hrs by MTT-based checkerboard microplate method; format: functional; procedure, shortened: as §1
# [12] = Synergistic cytotoxicity against mouse L5178 cells assessed as combination index at ED75 using 18.75:1 test compound to doxorubicin ratio after 48 hrs by MTT-based checkerboard microplate method; format: functional; procedure, shortened: as §1
# [13] = Synergistic cytotoxicity against mouse L5178 cells expressing human ABCB1 assessed as combination index at ED75 using 1.875:1 test compound to doxorubicin ratio after 48 hrs by MTT-based checkerboard microplate method; format: functional; procedure, shortened: as §1
# [14] = Synergistic cytotoxicity against mouse L5178 cells expressing human ABCB1 assessed as combination index at ED50 using 1.875:1 test compound to doxorubicin ratio after 48 hrs by MTT-based checkerboard microplate method; format: functional; procedure, shortened: as §1
# [15] = Synergistic cytotoxicity against mouse L5178 cells expressing human ABCB1 assessed as combination index at ED90 using 1.875:1 test compound to doxorubicin ratio after 48 hrs by MTT-based checkerboard microplate method; format: functional; procedure, shortened: as §1
# ABCB1 (P-glycoprotein), sequence (P08183 whole entry): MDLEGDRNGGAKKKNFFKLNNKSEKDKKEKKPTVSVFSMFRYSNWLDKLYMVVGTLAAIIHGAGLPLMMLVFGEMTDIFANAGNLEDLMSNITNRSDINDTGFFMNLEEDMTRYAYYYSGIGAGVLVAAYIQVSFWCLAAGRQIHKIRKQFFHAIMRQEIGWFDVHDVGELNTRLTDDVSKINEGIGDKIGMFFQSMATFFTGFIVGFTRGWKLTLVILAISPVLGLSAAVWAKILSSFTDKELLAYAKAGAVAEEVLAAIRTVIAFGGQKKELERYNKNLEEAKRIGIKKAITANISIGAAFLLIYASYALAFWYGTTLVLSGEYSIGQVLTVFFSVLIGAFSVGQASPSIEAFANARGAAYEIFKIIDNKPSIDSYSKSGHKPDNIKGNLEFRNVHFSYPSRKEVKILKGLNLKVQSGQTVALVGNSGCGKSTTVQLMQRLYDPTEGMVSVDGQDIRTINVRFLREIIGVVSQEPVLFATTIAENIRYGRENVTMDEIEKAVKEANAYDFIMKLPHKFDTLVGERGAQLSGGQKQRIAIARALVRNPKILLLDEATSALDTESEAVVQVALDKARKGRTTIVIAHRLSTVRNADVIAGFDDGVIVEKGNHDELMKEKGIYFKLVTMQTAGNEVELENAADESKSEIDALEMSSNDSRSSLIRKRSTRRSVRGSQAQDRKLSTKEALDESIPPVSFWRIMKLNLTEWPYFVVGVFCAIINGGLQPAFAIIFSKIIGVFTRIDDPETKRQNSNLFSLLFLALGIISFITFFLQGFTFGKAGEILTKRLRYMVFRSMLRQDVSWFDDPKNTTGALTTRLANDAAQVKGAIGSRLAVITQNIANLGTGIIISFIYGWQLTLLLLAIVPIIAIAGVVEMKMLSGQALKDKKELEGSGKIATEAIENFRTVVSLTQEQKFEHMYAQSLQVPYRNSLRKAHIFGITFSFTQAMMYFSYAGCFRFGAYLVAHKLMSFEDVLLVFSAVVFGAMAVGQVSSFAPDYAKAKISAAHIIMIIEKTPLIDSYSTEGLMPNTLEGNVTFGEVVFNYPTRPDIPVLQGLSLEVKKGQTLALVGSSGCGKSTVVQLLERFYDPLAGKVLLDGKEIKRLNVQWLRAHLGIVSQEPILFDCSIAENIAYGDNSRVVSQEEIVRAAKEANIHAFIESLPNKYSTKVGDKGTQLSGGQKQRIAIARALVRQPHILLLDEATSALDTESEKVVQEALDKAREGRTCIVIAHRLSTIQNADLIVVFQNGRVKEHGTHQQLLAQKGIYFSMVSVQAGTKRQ
SMILES,IC50 (HeLa),CI [1],CI [2],"inhibition at 10 min, 20 µM (ABCB1 (P-glycoprotein))",CI [3],CI [4],CI [5],CI [6],CI [7],CI [8],CI [9],CI [10],CI [11],CI [12],CI [13],CI [14],CI [15]
CC(C)(O)CC[C@H]1OC(C)(C)O[C@]1(C)[C@H]1CC=C2C3=C/C(=N\OC(C)(C)C)[C@@H]4C[C@H]5OC(C)(C)O[C@H]5C[C@]4(C)[C@H]3CC[C@@]21C,26.1 µM,0.31,0.83,94%,1.31,1.03,0.89,0.83,1.02,0.85,0.98,–,–,–,–,–,–
C=CCO/N=C1/C=C2[C@H](CC[C@]3(C)[C@@H]([C@@]4(C)OC(C)(C)O[C@@H]4CCC(C)(C)O)CC[C@@]23O)[C@@]2(C)C[C@@H]3OC(C)(C)O[C@@H]3C[C@@H]12,17.6 µM,0.23,1.03,81.8%,0.7,0.83,–,–,1.55,1.11,–,1.25,1.05,1.13,–,–,–
CCO/N=C1/C=C2C3=CC[C@H]([C@@]4(C)OC(C)(C)O[C@@H]4CCC(C)(C)O)[C@@]3(C)CC[C@@H]2[C@@]2(C)C[C@@H]3OC(C)(C)O[C@@H]3C[C@@H]12,30 µM,0.25,0.52,108%,0.49,0.5,1.1,1.21,0.74,0.66,1,–,–,–,–,–,–
CC(C)(O)CC[C@H]1OC(C)(C)O[C@]1(C)[C@H]1CC=C2C3=C/C(=N/OC(C)(C)C)[C@@H]4C[C@H]5OC(C)(C)O[C@H]5C[C@]4(C)[C@H]3CC[C@@]21C,20.7 µM,0.42,0.55,78.8%,0.82,0.67,0.91,0.88,1.07,0.59,0.94,–,–,–,–,–,–
CCO/N=C1/C=C2[C@H](CC[C@]3(C)[C@@H]([C@@]4(C)OC(C)(C)O[C@@H]4CCC(C)(C)O)CC[C@@]23O)[C@@]2(C)C[C@@H]3OC(C)(C)O[C@@H]3C[C@@H]12,29.1 µM,0.27,0.58,75%,0.58,0.58,0.83,0.75,0.98,0.52,0.94,–,–,–,0.17,0.36,0.1
C=CCO/N=C1/C=C2C3=CC[C@H]([C@@]4(C)OC(C)(C)O[C@@H]4CCC(C)(C)O)[C@@]3(C)CC[C@@H]2[C@@]2(C)C[C@@H]3OC(C)(C)O[C@@H]3C[C@@H]12,> 30 µM,0.25,0.44,103%,0.58,0.5,0.99,0.88,1.07,0.47,1.12,–,–,–,–,–,–
CO/N=C1/C=C2C3=CC[C@H]([C@@]4(C)OC(C)(C)O[C@@H]4CCC(C)(C)O)[C@@]3(C)CC[C@@H]2[C@@]2(C)C[C@@H]3OC(C)(C)O[C@@H]3C[C@@H]12,15.4 µM,0.2,0.39,106%,0.69,0.5,1.2,1.14,0.87,0.47,1.3,–,–,–,–,–,–

# Reference: ChEMBL document CHEMBL4145462, “Nitrogen-containing ecdysteroid derivatives vs. multi-drug resistance in cancer: Preparation and antitumor activity of oximes, oxime ethers and a lactam” (Eur J Med Chem, 2018)
